# Compound activity deposited in PubChem by several laboratories.
# Arbovirus anti – antivirals against arbovirus infection, primary screen, cell-based, full library, 10K replicate subset. arbovirus infection cell-based antiviral screen. inhibition, % at 10 µM. 200,000 compounds, 0.37% hits. AID 1251, 2008; in the data active = inhibition above about 30%
# Hep lipid drop – inhibitors of hepatocyte lipid droplet formation, primary screen, imaging, high-throughput imaging, BODIPY stain; AID 1656, 2009; 240,000 compounds, 0.4% hits; inhibition, % at 6.5 µM; AML12 mouse hepatocytes, oleate lipid droplets;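 active = lipid droplet intensity inhibited by at least 50%, with more than 500 cells counted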
#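 Test system: AML12 mouse liver cells; schedule: overnight exposure; technique: high-content imaging of BODIPY-stained droplets and DAPI nuclei; read-out: % inhibition of corrected integrated BODIPY droplet signal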
# Pf gametocyte – late stage P. falciparum gametocyte viability inhibitors, primary screen, ATP luminescence, HTS. P. falciparum stage V gametocytes, 24 h. inhibition, % at 10.9 µM. 150,000 compounds, 0.065% hits;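 active = inhibition above the mean plus 3 SD of compounds within the control limits, set per campaign, cut at about 38% in these data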;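 also: 0% = DMSO wells and 100% = medium only without gametocytes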
# TNF necrop inh – inhibitors of TNF-alpha triggered necroptosis, primary screen, cell-based, Jurkat FADD-/-, single concentration; Jurkat FADD-/- TNF necroptosis rescue, ATP luminescence, 24 h; 0 = TNF only, 100 = no-TNF cells; activation (protection from cell death), % at 10 µM; 220,000 compounds, 0.068% hits; AID 463075, 2010;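 active = activation, meaning protection from cell death, of at least 50% relative to plate controls; inactive = activation below 50%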;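 also: necroptosis triggered by 40 ng/mL TNF-alpha added together with compound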
# L929 necroptosis – inhibitors of zVAD-triggered necroptosis, primary screen, L929 cells; viability rescue, % at 10 µM; 220,000 compounds, 0.38% hits; L929 zVAD necroptosis rescue, ATP luminescence, 24 h; with zVAD 60 µM;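 active = activation, scaled between plate controls, above about 75%, limit read from the data; inactive = activation under that limit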;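 also: 0% = zVAD with DMSO and 100% = DMSO alone without zVAD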
# Numbers without * were called inactive; · = no result shown. Sampled rows, rich in hits. Any-hit rate of the full collection: about 0.91%.
SMILES,Arbovirus anti,Hep lipid drop,Pf gametocyte,TNF necrop inh,L929 necroptosis
Cc1ccc(NC2c3ncccc3C(=O)N2C2CCCCC2)cc1C (configuration not stated),39.6*,12.7,0.9,-2.6,-0.5
COc1cccc(C2=CC(c3ccc(N(C)C)cc3)n3ncnc3N2)c1 (configuration not stated),45.7*,·,·,-1.4,2.0
O=c1c2c3c(sc2ncn1Cc1ccc(F)cc1)CCC3,-3.9,2.6,-33.0,92.5*,1.2
C=CCc1cccc2cc(C(=O)Nc3ccccc3C(=O)O)c(=O)oc12,32.4*,5.7,·,-3.1,0.0
COC(=O)c1cccc(Cn2c(Cl)c(/C=N/NC(=O)c3ccco3)sc2=O)c1,·,8.7,·,·,·
Cc1nn(-c2ccccc2)c2c1C(c1ccc([N+](=O)[O-])cc1)N1C(=N2)C(=O)Nc2ccccc21 (configuration not stated),-6.0,-4.8,3.6,-0.2,0.4
CCOc1ccc(N=Nc2c(=O)[nH]n3c(=O)c4c([nH]c23)CCCC4)cc1,59.6*,-8.2,·,-0.5,1.5
O=C(N/N=C\c1ccc(Cl)cc1Cl)c1sccc1-n1cccc1,1.5,·,13.3,-2.9,88.5*
COc1ccc(Cn2c(C)c(C)c(C#N)c2NC(=O)Nc2cccc(Cl)c2)cc1,79.0*,·,-38.1,0.9,0.0
Nc1nnnn1/N=C/C=C/c1ccccc1,-3.1,·,-33.6,0.1,1.1
Cc1ccn(C)c(=N)c1,·,2.5,·,1.0,0.7
COc1ccc(C2=Nn3c(nnc3-c3ccncc3)SC2)cc1OC,49.1*,-16.3,·,2.5,55.5
Nc1nc(NC(=O)c2ccccc2)nn1-c1ccccc1,5.5,0.9,57.7*,-2.1,·
O=[N+]([O-])/C(C(Cl)=C(Cl)Cl)=C(/Sc1ccccc1)N1CCCCC1,·,-64.5,-3.5,-21.3,2.1
Cc1cc(S(=O)(=O)/N=C(\N)c2ccc(C(N)=O)cc2)cc(C)c1F,·,1.4,·,·,·
CC(C)Cc1csc(NC(=O)c2ccc(F)cc2)c1C(=O)O,48.3*,-22.8,6.6,-1.4,-0.1
COc1ccccc1CNC(=O)c1ccc2nc3[nH]c4ccccc4c3nc2c1,-16.4,72.8*,-5.0,-4.3,38.1
O=C(NNC(=O)c1ccc2[nH]c(=O)c(=O)[nH]c2c1)c1cccc(Br)c1,·,-37.7,·,·,·
O=C1c2ccsc2SCCN1Cc1ccccc1,8.6,-1.0,·,70.4*,0.7
CCCC1=NN2C(=N)/C(=C\c3cc(C)n(Cc4ccccc4)c3C)C(=O)N=C2S1,·,17.0,-0.2,1.3,1.8
C/C(=N\O)C1CCCCC1,·,-2.8,·,1.7,1.1
N#Cc1ccncc1S(=O)c1ccc(Cl)cc1 (configuration not stated),·,-4.9,·,·,·
CC(C)c1ccc(/C=C(\c2nc3ccccc3[nH]2)S(=O)(=O)c2ccccc2)cc1,-33.3,54.4*,0.4,-23.4,4.2
O=S1(=O)[C@H]2C[C@@H]3C=C[C@@]2(CN1Cc1ccc(F)cc1)O3,·,1.0,-20.1,·,·
O=C(O)c1cn(Cc2ccccn2)c(=O)c2ccccc12,5.5,0.3,-10.5,-1.0,0.1
SMILES,Arbovirus anti,Hep lipid drop,Pf gametocyte,TNF necrop inh,L929 necroptosis
O=C1c2ccccc2-c2onc3c(Oc4ccccc4)cc(O)c1c23,-16.6,55.9*,·,-2.7,-0.5
CCSc1nnc(NC(=O)CSc2nnc(Cc3cccn3C)n2-c2ccc(F)cc2)s1,33.2*,·,·,0.2,0.6
OCCNc1nc(Nc2ccccc2)nc2ccccc12,34.0*,-21.0,·,-1.1,-0.3
Cc1cccc(C)c1NC(=O)CSc1nnc(C)n1CC1CCCO1 (configuration not stated),3.3,1.9,8.2,-0.2,4.0
Cc1nnsc1C(=O)NNc1ccc(Cl)cc1,·,-10.9,-9.1,10.6,1.1
COc1cccc(C(=O)Nc2nc(-c3ccc4c(c3)OCO4)cs2)c1,42.2*,1.9,·,0.1,1.0
CC(=O)N(c1ccccc1)c1nnc(-c2cnc(C)cn2)s1,-6.4,-0.5,4.4,76.4*,36.9
CCOC(=O)[C@H]1[C@H]2COc3cc(OC)ccc3[C@@H]2N2C(=O)c3ccc(C)cc3NC(=O)[C@@]12C,·,·,38.9*,·,·
CCc1nc2ccc(C(=O)NCCc3ccccc3OC)cc2nc1CC,·,-7.3,·,·,·
O=C(N[C@@H](Cc1ccccc1)c1nc2ccccc2[nH]1)c1ccc([N+](=O)[O-])cc1,·,·,-11.1,·,·
C/C(=N\NC(=O)c1ccccc1C)c1ccc(NC(=O)c2cccs2)cc1,81.6*,·,·,-2.4,14.3
CCOC(=O)N1CCc2c(sc3ncn(Cc4ccc(F)cc4)c(=O)c23)C1,·,9.0,-1.1,3.3,0.5
CC(C)Sc1nsc2nc(=O)c(/C=C3\C=Nc4ccccc43)c(N)n12,33.9*,-23.9,-4.7,-0.2,3.7
Cc1ccc(O)c(-c2cc(C(=O)Nc3ccc(S(=O)(=O)N4CC(C)OC(C)C4)cc3)[nH]n2)c1 (configuration not stated),12.5,0.6,-16.1,-4.0,0.6
COc1ccc(NC(=O)c2ccccc2OCc2c(C)noc2C)cc1OC,·,35.1,·,·,·
O=c1oc(-c2ccccc2NS(=O)(=O)c2ccc3ccccc3c2)nc2ccccc12,30.4*,19.4,·,1.0,0.4
Cc1c(C(=O)Oc2ccc(-c3cnc4ccccc4n3)cc2)cccc1[N+](=O)[O-],-9.7,·,-5.5,0.1,80.8*
C=CCS(=O)(=O)N1CCCC(Cc2ccccc2C)(C(=O)OCC)C1 (configuration not stated),·,-17.5,-31.0,·,·
COc1ccccc1NC(=O)C1CCN(S(=O)(=O)c2cccc3nonc23)CC1,·,-0.3,·,·,·
O=C(NC(=S)Nc1ccc2[nH]c(=O)[nH]c2c1)c1ccccc1F,·,-1.2,·,·,·
COC(=O)[C@]1(C)N[C@H](c2ccc(-c3ccc(F)cc3)cc2)[C@@H]2C(=O)N(C)C(=O)[C@@H]21,·,·,21.3,·,·
O=C(c1cc(-c2ccccc2O)on1)N1CCc2ccccc2C1,33.5*,·,·,-0.8,0.9
COc1ccc(CCNC(=O)CCNC(=O)c2ccccc2Cl)cc1,·,-6.9,·,·,·
O=C(Nc1nc(-c2ccccc2)cs1)C1COc2ccccc2O1 (configuration not stated),8.6,9.6,·,1.1,0.7
CC1(C)C2CCC(C2)C1(C)NC(=O)CNCc1cccs1 (configuration not stated),30.1*,0.7,·,0.4,0.9
Cc1nn2c(-c3ccccc3)c(-c3ccccc3)nc2[nH]c1=O,31.7*,·,-30.9,1.3,2.8
COc1ccc(/C=N/NC(=O)C(=O)NCc2cccnc2)cc1,0.2,12.5,·,-0.8,-0.4
O=C/C(=C\Nc1ccc(Cl)cn1)c1nc2cc(Cl)ccc2o1,30.3*,6.8,16.6,-0.1,1.2
Cc1ccc(N2C(=S)SC3CS(=O)(=O)CC32)cc1 (configuration not stated),0.4,2.8,38.2*,1.4,1.4
